Activity calls are given as the source filed them. The calls are words filed in the database; no cut-off is given here.
Legend:
Tubulin (Homo sapiens) = Tubulin (Homo sapiens) (UniProt P68371+Q9H4B7+P0DPH7+P68366+Q13509+Q71U36+P04350+Q3ZCM7+P07437+P68363+Q9BQE3+Q6PEY2+Q13885+Q9BVA1+Q9BUF5); experiment: Inhibition of tubulin polymerization in human MCF7 cells assessed as induction of microtubules bundles formation at 1 uM incubated for 16 hrs by FITC-DAPI staining based confocal microscopic analysis; format: cell-based
MCF7 [1] = experiment: Binding affinity to beta-Tubulin in human MCF7 cells assessed as inhibition of protein-EBI adduct formation at Cys239 and Cys354 at 10 uM pre-incubated for 2 hrs followed by EBI addition after 1.5 hrs by Western blot analysis; format: cell-based
Summary of the method: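 MCF-7 seeded at 5×10^4 cells/well and incubated overnight. Treated 2 h with test agent at 10 μM or with vehicle (0.1% v/v ethanol), then with N,N'-ethylene-bis(iodoacetamide) for a further 1.5 h. Cells washed in ice-cold PBS and lysed in Laemmli buffer. SDS-PAGE, PVDF transfer and β-tubulin immunoblot to detect the faster-migrating β-tubulin–EBI adduct. Three independent experiments.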

MCF7 [2] = experiment: Antiproliferative activity against human MCF7 cells assessed as cell viability pre-incubated for 24 hrs with CO2 followed by compound addition after 72 hrs by MTT assay; format: functional, cell-based
Summary of the method: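 MCF-7 grown in Eagle's MEM with 10% FBS, 2 mM L-glutamine, penicillin/streptomycin and 1% non-essential amino acids. Cells seeded at 2.5 x 10⁴ cells/mL, 24 h at 37 °C, then dosed from ethanol stocks over 1 nM–100 µM (vehicle 1% v/v ethanol) for 72 h. MTT at 1 mg/mL final, 2 h in the dark, DMSO solubilisation. Viability set against untreated controls; IC50 is the mean of three experiments in triplicate.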

MCF7 [3] = experiment: Cytotoxicity against human MCF7 cells assessed as induction of cell death at 10 uM after 72 hrs by LDH assay; format: cell-based; details: mcf7, 72 h
Summary of the method: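 Cell death in MCF-7 measured by LDH release. Seeding and dosing as for the MTT assay; after 72 h, lysis solution added to blank wells for 1 h to give 100% death. Supernatant mixed with substrate (INT to formazan) for 30 min at rt in the dark, then stopped and read at 490 nm. Percentage cell death reported at 10 μM; assays in triplicate.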

[4] = Half life of the compound in pH 4 after 3 to 24 hrs by HPLC; format: physicochemical
Summary of the method: (§1)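 10 mg compound was dissolved in 10 ml mobile phase as stock. 200 µL stock was diluted into 9.8 mL phosphate buffer (pH 4, 7.4 or 9, British Pharmacopeia 2010) and injected immediately. Samples were analysed at t=0, then every 3 h to 24 h, by reverse-phase C8 HPLC: acetonitrile:water 50:50, 1 ml/min, 254 nm detection. Half-life was derived from these runs.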

[5] = Half life of the compound in pH 7.4 after 3 to 24 hrs by HPLC; format: physicochemical; summary of the method: as §1
[6] = Half life of the compound in pH 9 after 3 to 24 hrs by HPLC; format: physicochemical; summary of the method: as §1
Tubulin (Sus scrofa) = Tubulin (Sus scrofa) (UniProt P02554+P02550); experiment: Inhibition of porcine tubulin polymerization assessed as inhibition of tubulin assembly Vmax rate at 10 uM by spectrophotometric analysis; format: protein assay
Summary of the method: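 Tubulin polymerisation kit (>97% pure porcine tubulin, OD-based). Tubulin plus GTP at 37 °C with test agent at 10 μM final; 1% v/v ethanol as vehicle. A340 read every 30 s for 60 min at 37 °C. Fold change in Vmax calculated relative to vehicle; mean of three separate experiments.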

MCF7 [7] = experiment: Induction of apoptosis in human MCF7 cells assessed as accumulation at sub-G0/G1 level at 100 nM after 72 hrs by propidium iodide staining based flow cytometric analysis (reference value: 4%); format: functional
[8] = Antiproliferative activity against human MDA-MB-321 cells assessed as cell viability after 72 hrs by MTT assay; format: functional, cell-based
Summary of the method: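 MDA-MB-231 cells kept in DMEM with 10% FBS, 2 mM L-glutamine and penicillin/streptomycin. Seeded at 2.5 x 10⁴ cells/mL, 24 h at 37 °C, then exposed for 72 h to 1 nM–100 µM from ethanol stocks (1% v/v ethanol vehicle). MTT added at 1 mg/mL final for 2 h in the dark, DMSO solubilisation, absorbance read, viability relative to untreated controls.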

MCF7 [9] = experiment: Induction of cell cycle arrest in human MCF7 cells assessed as accumulation at G2/M phase at 50 nM after 24 hrs by propidium iodide staining based flow cytometric analysis (reference value: 25%); format: functional
MCF7 [10] = experiment: Inhibition of tubulin polymerization in human MCF7 cells assessed as loss of microtubules formation at 100 nM incubated for 16 hrs by FITC-DAPI staining based confocal microscopic analysis; format: functional, cell-based
Summary of the method: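 MCF-7 seeded at 1×10^5 cells/ml on chamber glass slides and treated 16 h with paclitaxel (1 μM), test agent (100 nM) or vehicle (1% v/v ethanol). Fixed 20 min in 4% paraformaldehyde, permeabilised in 0.5% Triton X-100, blocked in 5% BSA. Stained with anti-α-tubulin–FITC (DM1A, 1:100, 2 h rt) and Alexa Fluor 488, DAPI counterstain. Imaged by confocal microscopy; three independent occasions.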

MCF7 [11] = experiment: Induction of cell cycle arrest in human MCF7 cells assessed as accumulation at G2/M phase at 50 nM after 48 hrs by propidium iodide staining based flow cytometric analysis (reference value: 25%); format: functional
MCF7 [12] = experiment: Induction of apoptosis in human MCF7 cells assessed as accumulation at sub-G0/G1 level at 50 nM after 72 hrs by propidium iodide staining based flow cytometric analysis (reference value: 4%); format: functional
MCF7 [13] = experiment: Antiproliferative activity against human MCF7 cells by SRB assay; format: functional
Summary of the method: (§2)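 NCI panel of 56 cell lines (MCF-7 included), run after an initial single-dose 10 μM screen. Five-dose testing used a sulphorhodamine B protein-staining read-out. GI50 (50% growth inhibition) and LC50 (50% lethal concentration) were derived for each line, and a mean GI50 was taken across the panel.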

[14] = Antiproliferative activity against human NCI60 cells by SRB assay; format: functional; summary of the method: as §2
[15] = Toxicity in ip dosed athymic nude mouse; format: organism-based; details: in vivo
[16] = Antitumor activity against human UACC62 cells xenografted in athymic nude mouse assessed as reduction in tumor cell growth at 37.5 mg/kg, ip by hollow fiber assay; format: functional; details: UACC-62, ip, read-out: TGI

Chain of Tubulin (Sus scrofa) (P02550 whole entry, looked up): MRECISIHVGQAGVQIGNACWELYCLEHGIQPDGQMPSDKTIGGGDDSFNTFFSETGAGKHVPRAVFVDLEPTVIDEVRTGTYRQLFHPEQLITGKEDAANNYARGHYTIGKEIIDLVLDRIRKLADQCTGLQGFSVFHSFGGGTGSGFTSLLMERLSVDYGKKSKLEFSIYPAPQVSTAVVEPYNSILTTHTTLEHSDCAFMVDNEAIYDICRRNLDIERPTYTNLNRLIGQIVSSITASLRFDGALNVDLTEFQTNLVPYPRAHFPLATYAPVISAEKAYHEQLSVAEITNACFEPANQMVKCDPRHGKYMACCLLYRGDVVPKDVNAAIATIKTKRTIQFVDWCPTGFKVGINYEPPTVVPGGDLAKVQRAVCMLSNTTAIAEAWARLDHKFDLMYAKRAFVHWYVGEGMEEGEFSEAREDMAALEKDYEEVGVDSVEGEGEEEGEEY
Chain of Tubulin (Sus scrofa) (P02554 whole entry, looked up): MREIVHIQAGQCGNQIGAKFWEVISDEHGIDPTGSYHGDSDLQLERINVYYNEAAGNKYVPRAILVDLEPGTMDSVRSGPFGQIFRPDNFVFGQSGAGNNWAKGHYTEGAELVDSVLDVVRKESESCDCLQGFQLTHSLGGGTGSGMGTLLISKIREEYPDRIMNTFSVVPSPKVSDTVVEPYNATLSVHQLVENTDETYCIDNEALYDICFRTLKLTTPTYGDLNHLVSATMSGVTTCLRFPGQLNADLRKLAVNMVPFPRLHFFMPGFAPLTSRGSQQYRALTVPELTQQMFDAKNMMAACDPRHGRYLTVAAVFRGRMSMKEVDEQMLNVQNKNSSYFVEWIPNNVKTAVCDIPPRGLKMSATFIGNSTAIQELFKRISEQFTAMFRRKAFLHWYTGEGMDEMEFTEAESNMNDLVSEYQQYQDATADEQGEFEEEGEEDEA

Q: Which inhibition (Tubulin (Homo sapiens)) does the source give for `CC(=O)O[C@H]1C(=O)[C@@]2(C)[C@H]([C@H](OC(=O)c3ccccc3)[C@]3(O)C[C@H](OC(=O)[C@H](O)[C@@H](NC(=O)c4ccccc4)c4ccccc4)C(C)=C1C3(C)C)[C@]1(OC(C)=O)CO[C@@H]1C[C@@H]2O` here?
A: Active

Q: With `COc1cc2c(c(OC)c1OC)-c1ccc(OC)c(=O)cc1[C@@H](NC(C)=O)CC2` as the compound, how does the Activity (MCF7 [1]) read?
A: Active

Q: For `COc1ccc([C@@H]2[C@H](Oc3cc(OC)c(OC)c(OC)c3)C(=O)N2c2cc(OC)c(OC)c(OC)c2)cc1O` (relative stereo), which IC50 (MCF7 [2]) is on record?
A: 33000 nM

Q: And the Activity (MCF7 [3])?
A: 10.9%

Q: For `COc1ccc([C@@H]2[C@@H](Oc3ccccc3)C(=O)N2c2cc(OC)c(OC)c(OC)c2)cc1O` (relative stereo), which half-life [4] is on record?
A: 12 h

Q: And the half-life [5]?
A: 8 h

Q: And the half-life [6]?
A: 11 h

Q: And the IC50 (MCF7 [2])?
A: 38 nM

Q: And the Activity (MCF7 [3])?
A: 29%

Q: And the fold change (FC) (Tubulin (Sus scrofa))?
A: 3.2

Q: And the Activity (MCF7 [7])?
A: 34%

Q: For `COc1ccc([C@@H]2[C@H](Oc3ccccc3)C(=S)N2c2cc(OC)c(OC)c(OC)c2)cc1O` (relative stereo), which IC50 (MCF7 [2]) is on record?
A: 7500 nM

Q: What about the Activity (MCF7 [3]) of the same compound?
A: 4.8%

Q: With `COc1ccc([C@@H]2[C@@H](Oc3ccccc3)C(=O)N2c2cc(OC)c(OC)c(OC)c2)cc1N` (relative stereo) as the compound, how does the IC50 [8] read?
A: 15 nM

Q: What about the half-life [4] of the same compound?
A: 18 h

Q: And the half-life [5]?
A: > 24 h

Q: And the half-life [6]?
A: 18 h

Q: What about the IC50 (MCF7 [2]) of the same compound?
A: 13 nM

Q: And the Activity (MCF7 [3])?
A: 10.2%

Q: What about the Activity (MCF7 [9]) of the same compound?
A: 57%

Q: And the inhibition (MCF7 [10])?
A: Active

Q: What about the fold change (FC) (Tubulin (Sus scrofa)) of the same compound?
A: 1.8

Q: What about the Activity (MCF7 [1]) of the same compound?
A: Active

Q: And the Activity (MCF7 [11])?
A: 73%

Q: What about the Activity (MCF7 [12]) of the same compound?
A: 35%

Q: And the GI50 (MCF7 [13])?
A: < 10 nM

Q: And the GI50 [14]?
A: 22.4 nM

Q: What about the MTD [15] of the same compound?
A: 100 mg/kg

Q: And the inhibition in vivo at 37.5 mg/kg [16]?
A: 50%

Q: Which IC50 (MCF7 [2]) does the source give for `COc1cc(N2C(=O)[C@@H](Oc3ccccc3)[C@H]2c2ccc(N(C)C)cc2)cc(OC)c1OC` (relative stereo) here?
A: 31000 nM

Q: What about the Activity (MCF7 [3]) of the same compound?
A: 5.9%

Q: And the fold change (FC) (Tubulin (Sus scrofa))?
A: 0

Q: With `COc1cc(N2C(=O)[C@H](Oc3ccccc3)[C@H]2c2ccc(C#N)cc2)cc(OC)c1OC` (relative stereo) as the compound, how does the IC50 (MCF7 [2]) read?
A: 168000 nM

Q: What about the Activity (MCF7 [3]) of the same compound?
A: 2.1%

Q: What about the fold change (FC) (Tubulin (Sus scrofa)) of the same compound?
A: 0

Q: Which IC50 (MCF7 [2]) does the source give for `COc1ccc([C@@H]2[C@H](Oc3ccccc3)C(=O)N2c2cc(OC)c(OC)c(OC)c2)cc1OC(=O)CCCc1ccc(N(CCCl)CCCl)cc1` (relative stereo) here?
A: 410 nM

Q: What about the Activity (MCF7 [3]) of the same compound?
A: 8%

Q: What does the source list for `COc1ccc([C@@H]2[C@H](Oc3ccccc3)C(=O)N2c2cc(OC)c(OC)c(OC)c2)cc1O` (relative stereo)?
A: IC50 (MCF7 [2]): 383 nM; Activity (MCF7 [3]): 2.8%; fold change (FC) (Tubulin (Sus scrofa)): 1.1; GI50 (MCF7 [13]): 360 nM; GI50 [14]: 1450 nM

Q: Which IC50 (MCF7 [2]) does the source give for `COc1ccc([C@@H]2[C@H](Oc3ccccc3)C(=O)N2c2cc(OC)c(OC)c(OC)c2)cc1NC(=O)CCCc1ccc(N(CCCl)CCCl)cc1` (relative stereo) here?
A: 145000 nM

Q: What about the Activity (MCF7 [3]) of the same compound?
A: 3.2%

Q: Which IC50 (MCF7 [2]) does the source give for `O=C(O)CCCc1ccc(N(CCCl)CCCl)cc1` [CHLORAMBUCIL] here?
A: 97000 nM

Q: And the Activity (MCF7 [3])?
A: 8%

Q: What does the source list for `COc1ccc(/C=C\c2cc(OC)c(OC)c(OC)c2)cc1O` [COMBRETASTATIN A4]?
A: IC50 (MCF7 [2]): 3.9 nM; Activity (MCF7 [3]): 5.5%; inhibition (MCF7 [10]): Active; fold change (FC) (Tubulin (Sus scrofa)): 6; Activity (MCF7 [1]): Active
